{"data": "Results pooled from the literature", "target": "Calcium/calmodulin-dependent protein kinase type II subunit gamma (CAMK2G, Homo sapiens, UniProt Q13555)", "note": "Compare with care: the assays were run in different laboratories."}
{"Compound": "CNC(=O)Nc1ccc2c(c1)CC[C@@]21OC(=O)N(CC(=O)N(Cc2ccc(F)cc2)[C@@H](C)C(F)(F)F)C1=O", "assay": "cell-free assay, competition with immobilised ligand", "conditions": "1 µM", "quantity": "remaining binding", "value": "76%"}
{"Compound": "Cc1cnc(NC2CCOCC2)nc1-n1cnc(C(=O)NC(CN)c2cc(F)cc(Cl)c2)c1 (centres unmarked)", "assay": "enzyme activity, inhibitor, radiometric", "conditions": "1 µM", "quantity": "remaining activity", "value": "88%"}
{"Compound": "CC(C)(C)c1nc(-c2cccc(NS(=O)(=O)c3c(F)cccc3F)c2F)c(-c2ccnc(N)n2)s1", "assay": "enzyme activity, inhibitor, radiometric", "conditions": "1 µM", "quantity": "remaining activity", "value": "102%"}
{"Compound": "C[C@@H]1CN(c2cc(-c3nn(C)c4ccc(OC5(C)CC5)cc34)ncn2)C[C@H](C)O1", "assay": "cell-free assay, competition with immobilised ligand", "conditions": "1 µM", "quantity": "remaining binding", "value": "90%"}
{"Compound": "Cc1ccc(NC(=O)c2ccc(C)c(C(F)(F)F)c2)cc1C#Cc1nn(C2CCC(O)CC2)c2ncnc(N)c12 (centres unmarked)", "assay": "cell-free assay", "conditions": "10 µM", "quantity": "remaining signal", "value": "90%"}
{"Compound": "CN(C)c1ncnc(-c2ccc3nc(Nc4cc(CN5CCN(C(=O)CC(F)(F)F)CC5)ccn4)[nH]c3c2)c1Cl", "assay": "cell-free assay, competition with immobilised ligand", "conditions": "1 µM", "quantity": "remaining binding", "value": "100%"}
{"Compound": "Cc1cc(NC(=O)c2cccc3cc(-c4cccc5[nH]nc(N)c45)ccc23)ccc1F", "assay": "enzyme activity, inhibitor", "conditions": "0.1 µM", "quantity": "activity vs control", "value": "106%"}
{"Compound": "Cc1ccc(C(=O)NCc2ccsc2)cc1C#Cc1cn(C(C)C)c2ncnc(N)c12", "assay": "enzyme activity, inhibitor", "conditions": "1 µM", "quantity": "activity vs control", "value": "101%"}
{"Compound": "CCCS(=O)(=O)Nc1ccc(F)c(C(=O)c2c[nH]c3ncc(-c4ccc(Cl)cc4)cc23)c1F", "assay": "enzyme activity, inhibitor", "conditions": "1 µM", "quantity": "inhibition", "value": "< 10%"}
{"Compound": "COc1ccc2cc(OCC3(C(=O)O)CN(C(=O)c4ccc(F)cc4)C3)ccc2c1", "assay": "cell-free assay, competition with immobilised ligand", "conditions": "1 µM", "quantity": "remaining binding", "value": "100%"}
{"Compound": "COc1cc(Cl)c(C(=O)N[C@@H](CN[C@H]2CC[C@@H](N)CC2)Cc2ccc(C#N)cc2)cc1-c1ccc(CN[C@H](C)c2ccc(C)cc2)o1", "assay": "enzyme activity, inhibitor", "conditions": "1 µM", "quantity": "remaining activity", "value": "87%"}
{"Compound": "CNC(=O)c1cc(Oc2ccc(NC(=O)Nc3ccc(Cl)c(C(F)(F)F)c3)cc2)ccn1", "assay": "cell-free assay", "conditions": "10 µM", "quantity": "inhibition", "value": "78%"}
{"Compound": "N#CCCc1ccc2c(c1)-c1[nH]c3ccc([N+](=O)[O-])cc3c1CC(=O)N2", "assay": "cell-free assay", "conditions": "0.5 µM", "quantity": "remaining signal", "value": "66%"}
{"Compound": "O=C(NC[C@@H]1[C@H]2CN(C(=O)OCc3cc(C(F)(F)F)cc(C(F)(F)F)c3)C[C@@H]12)c1ccc2[nH]nnc2c1", "assay": "cell-free assay, competition with immobilised ligand", "conditions": "1 µM", "quantity": "remaining binding", "value": "85%"}
{"Compound": "CCN(CC)c1ccc(C2=NNC(=O)CC2C)cc1[N+](=O)[O-] (centres unmarked)", "assay": "enzyme activity, inhibitor", "conditions": "10 µM", "quantity": "remaining activity", "value": "119%"}
{"Compound": "CCCOc1ccc(OC)c(F)c1C(=O)c1ccc(C(=O)N[C@@H]2CNC[C@H]2NC(=O)c2ccc3[nH]ncc3c2)cc1", "assay": "enzyme activity, inhibitor", "conditions": "10 µM", "quantity": "remaining activity", "value": "79%"}
{"Compound": "COc1ccc2c(O[C@@H]3C[C@H]4C(=O)N[C@]5(C(=O)O)CC5/C=C\\CCCCC[C@H](NC(=O)OC5CCCC5)C(=O)N4C3)cc(-c3csc(NC(=O)C(C)C)n3)nc2c1C (some centres unmarked)", "assay": "cell-free assay, competition with immobilised ligand", "conditions": "1 µM", "quantity": "remaining binding", "value": "100%"}
{"Compound": "Cc1ccc(C(=O)Nc2ccc(CN3CCN(C)CC3)c(C(F)(F)F)c2)cc1C#Cc1cnc2cccnn12", "assay": "cell-free assay", "conditions": "23.5 nM", "quantity": "remaining signal", "value": "98%"}
{"Compound": "C[C@@H]1CCN(C(=O)CC#N)C[C@@H]1N(C)c1ncnc2[nH]ccc12", "assay": "cell-free assay", "conditions": "0.5 µM", "quantity": "remaining signal", "value": "127%"}
{"Compound": "Cc1sc(C(=O)NC2COC2)cc1-n1cc(NC(=O)Nc2c(F)cccc2Cl)cn1", "assay": "enzyme activity, inhibitor", "conditions": "10 µM", "quantity": "remaining activity", "value": "102%"}
